Reference: article PMC10432884 (Clinical and Translational Science, 2023)
Like-named read-outs stand apart in the source and are kept apart here.

Columns and labels:
rodents = details: in vivo; cited from earlier work
healthy subjects [1] = system: healthy subjects
healthy subjects [2] = experiment: First-in-human trial, all phases: overall safety and tolerability; type: in vivo
Procedure, shortened: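 Safety covered all dosed subjects in the SAD, MAD and FI phases: AEs (MedDRA 21.1), concomitant medication, vital signs, ECGs, physical exams and safety labs. BP was taken after 5 min supine, then ≥1 min sitting and 1–3 min standing. Orthostasis was defined as an SBP fall ≥20 mmHg or DBP fall ≥10 mmHg within 3 min standing. TEAEs were summarized by treatment, organ class, severity and drug-relatedness.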

[3] = MAD pooled zagociguat group (n = 32)
[4] = same subject, 2 mg q.d., day 30

Fc1ccccc1Cc1nc(-c2nc(C(F)(F)F)n[nH]2)cn2ccnc12 [zagociguat, 8‐(2‐fluorobenzyl)‐6‐(3‐(trifluoromethyl)‐1H‐1,2,4‐triazol‐5‐yl)imidazo[1,2‐a]pyrazine]
qEEG gamma band power (rodents): increased gamma band power
Subjects discontinued from study drug due to ≥1 TEAE (healthy subjects [1]; MAD 2 mg (n = 8)): 0 n
Subjects with ≥1 SAE (healthy subjects [1]; MAD 2 mg (n = 8)): 0 n
Subjects with ≥1 TEAE (healthy subjects [1]; MAD 2 mg (n = 8)): 6 (75%) n (%)
Subjects with ≥1 study drug related TEAE (healthy subjects [1]; MAD 2 mg (n = 8)): 6 n
TEAEs (healthy subjects [1]; MAD 2 mg (n = 8)): 17 n
Subjects discontinued from study drug due to ≥1 TEAE (healthy subjects [1]; MAD 5 mg (n = 8)): 0 n
Subjects with ≥1 SAE (healthy subjects [1]; MAD 5 mg (n = 8)): 0 n
Subjects with ≥1 TEAE (healthy subjects [1]; MAD 5 mg (n = 8)): 8 (100%) n (%)
Subjects with ≥1 study drug related TEAE (healthy subjects [1]; MAD 5 mg (n = 8)): 7 n
TEAEs (healthy subjects [1]; MAD 5 mg (n = 8)): 27 n
Subjects discontinued from study drug due to ≥1 TEAE (healthy subjects [1]; MAD 10 mg (n = 8)): 0 n
Subjects with ≥1 SAE (healthy subjects [1]; MAD 10 mg (n = 8)): 0 n
Subjects with ≥1 TEAE (healthy subjects [1]; MAD 10 mg (n = 8)): 8 (100%) n (%)
Subjects with ≥1 study drug related TEAE (healthy subjects [1]; MAD 10 mg (n = 8)): 5 n
TEAEs (healthy subjects [1]; MAD 10 mg (n = 8)): 19 n
Subjects with GI TEAEs (healthy subjects [1]; MAD 10 mg group): five
Subjects discontinued from study drug due to ≥1 TEAE (healthy subjects [1]; MAD 15 mg (n = 8)): 0 n
Subjects with ≥1 SAE (healthy subjects [1]; MAD 15 mg (n = 8)): 0 n
Subjects with ≥1 study drug related TEAE (healthy subjects [1]; MAD 15 mg (n = 8)): 5 n
TEAEs (healthy subjects [1]; MAD 15 mg (n = 8)): 18 n
Orthostatic hypotension events (healthy subjects [1]; MAD phase): No orthostatic hypotension events
Subjects discontinued from study drug due to ≥1 TEAE (healthy subjects [1]; [3]): 0 n
Subjects with ≥1 SAE (healthy subjects [1]; [3]): 0 n
Subjects with ≥1 study drug related TEAE (healthy subjects [1]; [3]): 23 n
TEAEs (healthy subjects [1]; [3]): 81 n
Tolerability (healthy subjects [1]; multiple doses up to 15 mg q.d. for 14 days): well‐tolerated with no safety signals
AST, peak (healthy subjects [1]; one subject, 2 mg q.d., day 16 (after last dose), normal range < 35 U/L): 49 U/L
ALT, peak (healthy subjects [1]; one subject, 2 mg q.d., day 16 (after last dose), normal range < 45 U/L): 92 U/L
GGT, peak (healthy subjects [1]; one subject, 2 mg q.d., day 16 (after last dose), normal range < 55 U/L): 22 U/L
ALT at follow-up (healthy subjects [1]; [4]): 49 U/L
AST at follow-up (healthy subjects [1]; [4]): 43 U/L
GGT at follow-up (healthy subjects [1]; [4]): 23 U/L
Severity of observed TEAEs (healthy subjects [2]; across all study phases): mild and transient
Tolerability (healthy subjects [2]; all doses evaluated, all study phases): well‐tolerated
Bleeding time and bleeding events (healthy subjects [2]; all phases): no increases in bleeding time nor any bleeding events
Deaths or other serious AEs (healthy subjects [2]; all study phases): No deaths or other serious AEs
